ChEMBL document CHEMBL1132436 (J Med Chem, 1999)
Residues, ends and D or L forms follow the SMILES beside them.

What was measured:
B2 bradykinin receptor = biological target: T1, B2 bradykinin receptor (Homo sapiens, UniProt P30411); assay: Binding affinity towards human cloned Bradykinin receptor B2 expressed in CHO cells by [3H]bradykinin displacement.; type: cell-based
T1 sequence (P30411 whole entry): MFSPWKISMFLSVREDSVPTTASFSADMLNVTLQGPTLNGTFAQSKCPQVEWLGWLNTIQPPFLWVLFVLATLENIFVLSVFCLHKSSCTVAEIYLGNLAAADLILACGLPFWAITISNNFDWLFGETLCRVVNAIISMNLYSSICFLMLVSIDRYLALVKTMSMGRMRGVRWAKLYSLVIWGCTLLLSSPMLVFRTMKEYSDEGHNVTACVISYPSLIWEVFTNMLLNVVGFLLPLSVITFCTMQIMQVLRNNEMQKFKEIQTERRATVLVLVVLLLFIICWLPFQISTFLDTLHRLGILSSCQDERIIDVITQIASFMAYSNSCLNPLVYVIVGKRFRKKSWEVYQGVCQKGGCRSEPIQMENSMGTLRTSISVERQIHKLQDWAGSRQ
Summary of the method: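 Membranes from stably transfected CHO cells, scraped into 20 mM TES (pH 6.8) with 1 mM 1,10-phenanthroline, 140 μg/mL bacitracin and 0.1% BSA, then pelleted at 40000g for 15 min. Filtered through PEI-soaked GF/B filters and counted by scintillation. Means of ≥3 experiments in duplicate.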

Homo sapiens [1] = species: Homo sapiens; assay: Ability of Compound (Agonist) to contract isolated human umbilical vein in absence of inhibitor.; type: functional
Homo sapiens [2] = species: Homo sapiens; assay: (§1) Ability of Compound (Agonist) to contract isolated human umbilical vein in presence of inhibitor.; type: functional
Homo sapiens [3] = species: Homo sapiens; assay: as §1; type: functional, organism-based; conditions: read-out: pA2 (converted)

`NC(N)=NCCC[C@@H](N)C(=O)N[C@@H](CCCN=C(N)N)C(=O)N1CCC[C@H]1C(=O)N1CC(O)C[C@H]1C(=O)NCC(=O)N[C@@H](Cc1cccs1)C(=O)N[C@@H](CO)C(=O)N[C@]1(Cc2ccccc2)C(=O)C(Cc2ccccc2)N(CC(=O)N[C@@H](CCCN=C(N)N)C(=O)O)C1=O` (some centres not stated) gave a Ki (B2 bradykinin receptor) of 14 nM.
In the case of `N=C(N)NCCC[C@@H](N)C(=O)N[C@@H](CCCNC(=N)N)C(=O)N1CCC[C@H]1C(=O)N1CC(O)C[C@H]1C(=O)NCC(=O)N[C@@H](Cc1cccs1)C(=O)N[C@@H](CO)C(=O)N[C@@H]1CCN(CC(=O)N[C@@H](CCCNC(=N)N)C(=O)O)C1=O` (some centres not stated), the Ki (B2 bradykinin receptor) is reported as 4900 nM.
Compound H-RPPGFSPFR-OH [BRADYKININ] has a pD2 (Homo sapiens [1]) of 7.4 and a pD2 (Homo sapiens [2]) of 7.9.
Compound `Cc1ccc2c(c1)SC[C@@H](NC(=O)[C@H](CO)NC(=O)[C@H](Cc1cccs1)NC(=O)CNC(=O)[C@@H]1C[C@@H](O)CN1C(=O)[C@@H]1CCCN1C(=O)[C@H](CCCNC(=N)N)NC(=O)[C@H](N)CCCNC(=N)N)C(=O)N2CC(=O)N[C@@H](CCCNC(=N)N)C(=O)O` [listing 1 of 2 here] has a pD2 (Homo sapiens [1]) of 7.3 and a pD2 (Homo sapiens [2]) of 7.4.
Work on `N=C(N)NCCC[C@H](NC(=O)CN1C(=O)[C@H](NC(=O)[C@H](CO)NC(=O)[C@H](Cc2cccs2)NC(=O)CNC(=O)[C@@H]2C[C@@H](O)CN2C(=O)[C@@H]2CCCN2C(=O)[C@H](CCCNC(=N)N)NC(=O)[C@@H](N)CCCCN)CSc2ccccc21)C(=O)O` [listing 1 of 2 here] yielded a pD2 (Homo sapiens [1]) of 7 and a pD2 (Homo sapiens [2]) of 7.1.
`NC(N)=NCCC[C@@H](N)C(=O)N[C@@H](CCCN=C(N)N)C(=O)N1CCC[C@H]1C(=O)N1CC(O)C[C@H]1C(=O)NCC(=O)N[C@@H](Cc1cccs1)C(=O)N[C@@H](CO)C(=O)N[C@@H]1CCc2cccc3c2N(C1=O)[C@@H](C(=O)N[C@H](CCCN=C(N)N)C(=O)O)C3` (some centres not stated) was tested, and the Ki (B2 bradykinin receptor; cho) was 140 nM.
`N=C(N)NCCC[C@@H](N)C(=O)N[C@@H](CCCNC(=N)N)C(=O)N1CCC[C@H]1C(=O)N1CC(O)C[C@H]1C(=O)NCC(=O)N[C@@H](Cc1cccs1)C(=O)N[C@@H](CO)C(=O)N[C@H]1CCCCN(CC(=O)N[C@@H](CCCNC(=N)N)C(=O)O)C1=O` (some centres not stated) gave a Ki (B2 bradykinin receptor) of 520 nM.
With `N=C(N)NCCC[C@@H](N)C(=O)N[C@@H](CCCNC(=N)N)C(=O)N1CCC[C@H]1C(=O)N1C[C@H](O)C[C@H]1C(=O)NCC(=O)N[C@@H](Cc1cccs1)C(=O)N[C@@H](CO)C(=O)N[C@@H]1COc2ccccc2N(CC(=O)N[C@@H](CCCNC(=N)N)C(=O)O)C1=O` [listing 1 of 2 here] the Ki (B2 bradykinin receptor) was 2.5 nM.
In the case of `N=C(N)NCCC[C@@H](N)C(=O)N[C@@H](CCCNC(=N)N)C(=O)N1CCC[C@H]1C(=O)N1CC(O)C[C@H]1C(=O)NCC(=O)N[C@@H](Cc1cccs1)C(=O)N[C@@H](CO)C(=O)N[C@H]1CCCN(CC(=O)N[C@@H](CCCNC(=N)N)C(=O)O)C1=O` (some centres not stated), the Ki (B2 bradykinin receptor) is reported as 18600 nM.
`Cc1ccc2c(c1)SC[C@@H](NC(=O)[C@H](CO)NC(=O)[C@H](Cc1cccs1)NC(=O)CNC(=O)[C@@H]1C[C@@H](O)CN1C(=O)[C@@H]1CCCN1C(=O)[C@H](CCCNC(=N)N)NC(=O)[C@H](N)CCCNC(=N)N)C(=O)N2CC(=O)N[C@@H](CCCNC(=N)N)C(=O)O` [listing 2 of 2 here] gave a Ki (B2 bradykinin receptor) of 6 nM.
In the case of `NC(N)=NCCC[C@@H](N)C(=O)N[C@@H](CCCN=C(N)N)C(=O)N1CCC[C@H]1C(=O)N1C[C@H](O)C[C@H]1C(=O)NCC(=O)N[C@@H](Cc1cccs1)C(=O)N[C@@H](CO)C(=O)NC1N=C(c2ccccc2)c2ccccc2N(CC(=O)N[C@@H](CCCN=C(N)N)C(=O)O)C1=O` (stereo in doubt; 35), the Ki (B2 bradykinin receptor; cho) is reported as 1040 nM.
With `N=C(N)NCCC[C@@H](N)C(=O)N[C@@H](CCCNC(=N)N)C(=O)N1CCC[C@H]1C(=O)N1C[C@H](O)C[C@H]1C(=O)NCC(=O)N[C@@H](Cc1cccs1)C(=O)N[C@@H](CO)C(=O)N[C@@H]1COc2ccccc2N(CC(=O)N[C@@H](CCCNC(=N)N)C(=O)O)C1=O` [listing 2 of 2 here] the pD2 (Homo sapiens [1]) was 5.1.
In the case of `N=C(N)NCCC[C@@H](N)C(=O)N[C@@H](CCCNC(=N)N)C(=O)N1CCC[C@H]1C(=O)N1C[C@H](O)C[C@H]1C(=O)NCC(=O)N[C@@H](Cc1cccs1)C(=O)N[C@@H](CO)C(=O)N[C@@H]1CSc2ccccc2N(CC(=O)N[C@@H](CCCNC(=N)N)C(=O)O)C1=O` [listing 1 of 2 here], the pD2 (Homo sapiens [1]) is reported as 6.7 and the pD2 (Homo sapiens [2]) is reported as 6.8.
Compound `NC(N)=NCCC[C@@H](N)C(=O)N[C@@H](CCCN=C(N)N)C(=O)N1CCC[C@H]1C(=O)N1C[C@H](O)C[C@H]1C(=O)NCC(=O)N[C@@H](Cc1cccs1)C(=O)N[C@@H](CO)C(=O)NC1N=C(c2ccccc2)c2ccccc2N(CC(=O)N[C@@H](CCCN=C(N)N)C(=O)O)C1=O` (stereo in doubt; 34) has a Ki (B2 bradykinin receptor; cho) of 86 nM.
In the case of `N=C(N)NCCC[C@@H](N)C(=O)N[C@@H](CCCNC(=N)N)C(=O)N1CCC[C@H]1C(=O)N1C[C@H](O)C[C@H]1C(=O)NCC(=O)N[C@@H](Cc1cccs1)C(=O)N[C@@H](CO)C(=O)N1Cc2ccccc2C[C@@H]1C(=O)N1[C@H](C(=O)N[C@@H](CCCNC(=N)N)C(=O)O)C[C@@H]2CCCC[C@@H]21` [ICATIBANT], the Kb (Homo sapiens [3]) is reported as 6.31 nM.
`NC(N)=NCCC[C@@H](N)C(=O)N[C@@H](CCCN=C(N)N)C(=O)N1CCC[C@H]1C(=O)N1CC(O)C[C@H]1C(=O)NCC(=O)N[C@@H](Cc1cccs1)C(=O)N[C@@H](CO)C(=O)N[C@@H]1CCCCN(CC(=O)N[C@@H](CCCN=C(N)N)C(=O)O)C1=O` (some centres not stated) was tested, and the Ki (B2 bradykinin receptor) was 770 nM.
`COc1ccc(C[C@@H](CN[C@@H](CCCN=C(N)N)C(=O)O)NC(=O)[C@@H]2CCCN2C(=O)[C@H](CO)NC(=O)[C@H](Cc2cccs2)NC(=O)CNC(=O)[C@@H]2C[C@@H](O)CN2C(=O)[C@@H]2CCCN2C(=O)[C@@H](N)CCCN=C(N)N)cc1` (HELM PEPTIDE1{R.P.[Hyp].G.[O=C([C@H](Cc1cccs1)N[*:1])[*:2]].S.P.[COc1ccc(C[C@@H](CN[C@@H](CCCN=C(N)N)C(=O)O)N[*:1])cc1]}$$$$V2.0) was tested, and the pD2 (Homo sapiens [1]) was 6.9 and the pD2 (Homo sapiens [2]) was 7.1.
For `N=C(N)NCCC[C@@H](N)C(=O)N[C@@H](CCCNC(=N)N)C(=O)N1CCC[C@H]1C(=O)N1CC(O)C[C@H]1C(=O)NCC(=O)N[C@@H](Cc1cccs1)C(=O)N[C@@H](CO)C(=O)N[C@H]1CCN(CC(=O)N[C@@H](CCCNC(=N)N)C(=O)O)C1=O` (some centres not stated), the Ki (B2 bradykinin receptor) was 1030 nM.
`N=C(N)NCCC[C@@H](N)C(=O)N[C@@H](CCCNC(=N)N)C(=O)N1CCC[C@H]1C(=O)N1C[C@H](O)C[C@H]1C(=O)NCC(=O)N[C@@H](Cc1cccs1)C(=O)N[C@@H](CO)C(=O)N[C@@H]1CSc2ccccc2N(CC(=O)N[C@@H](CCCNC(=N)N)C(=O)O)C1=O` [listing 2 of 2 here] gave a Ki (B2 bradykinin receptor) of 0.7 nM.
`NC(N)=NCCC[C@@H](N)C(=O)N[C@@H](CCCN=C(N)N)C(=O)N1CCC[C@H]1C(=O)N1CC(O)C[C@H]1C(=O)NCC(=O)N[C@@H](Cc1cccs1)C(=O)N[C@@H](CO)C(=O)N[C@@H]1CCN([C@@H](Cc2ccccc2)C(=O)N[C@@H](CCCN=C(N)N)C(=O)O)C1=O` (some centres not stated) was tested, and the Ki (B2 bradykinin receptor) was 2070 nM.
`NC(N)=NCCC[C@@H](N)C(=O)N[C@@H](CCCN=C(N)N)C(=O)N1CCC[C@H]1C(=O)N1CC(O)C[C@H]1C(=O)NCC(=O)N[C@@H](Cc1cccs1)C(=O)N[C@@H](CO)C(=O)N[C@H]1CCc2cccc3c2N(C1=O)[C@@H](C(=O)N[C@H](CCCN=C(N)N)C(=O)O)C3` (some centres not stated) was tested, and the Ki (B2 bradykinin receptor; cho) was 160 nM.
With `N=C(N)NCCC[C@H](NC(=O)CN1C(=O)[C@H](NC(=O)[C@H](CO)NC(=O)[C@H](Cc2cccs2)NC(=O)CNC(=O)[C@@H]2C[C@@H](O)CN2C(=O)[C@@H]2CCCN2C(=O)[C@H](CCCNC(=N)N)NC(=O)[C@@H](N)CCCCN)CSc2ccccc21)C(=O)O` [listing 2 of 2 here] the Ki (B2 bradykinin receptor) was 0.07 nM.
